pIC50: −log10 of the molar value.
Legend:
Jurkat [1] = experiment: Cytotoxicity against human Jurkat cells assessed as live cells in neubauer chamber after 24 hrs by trypan blue assay; type: cell-based
[2] = Permeability across human Caco2 cells; type: ADME, cell-based; conditions: Caco-2, read-out: permeability
[3] = Human intestinal absorption in human; type: ADME, organism-based; conditions: read-out: HIA
Summary of the method: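 Values are computed, not measured. Human intestinal absorption (%) and Caco-2 permeability (nm/s) were predicted in silico with the PreADMET program.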

Leishmania infantum [4] = experiment: Antileishmanial activity against Leishmania infantum MCAN/ES/89/IPZ229/1/89 amastigotes expressing GFP infected in human THP1 cells assessed as parasite infected cells at 3 uM after 48 hrs by flow cytometry (reference value: 35%); type: functional, THP-1
[5] = Selectivity ratio, ratio of IC50 for human THP1 cells to IC50 for Leishmania infantum MCAN/ES/89/IPZ229/1/89 amastigotes; type: ADME, cell-based; conditions: THP-1 cells, read-out: Ratio IC50
Summary of the method: (§1)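 Selectivity index is IC50 against Jurkat or THP-1 cells divided by IC50 against L. infantum amastigotes. Host cells were treated in log phase at 4×10^5 cells/mL for 24 h at 37 °C, 5% CO2, at 0.08, 0.4, 2.0, 10.0 and 50.0 μM. Viability was measured by flow cytometry with propidium iodide exclusion.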

[6] = Selectivity ratio, ratio of IC50 for human Jurkat cells to IC50 for Leishmania infantum MCAN/ES/89/IPZ229/1/89 amastigotes; type: ADME, cell-based; conditions: read-out: Ratio IC50; summary of the method: as §1
Leishmania infantum [7] = experiment: Antileishmanial activity against Leishmania infantum MCAN/ES/89/IPZ229/1/89 amastigotes after 24 hrs by microscopy; type: functional, organism-based; conditions: MCAN/ES/89/IPZ229/1/89, 24 h
Summary of the method: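 Axenic L. infantum amastigotes (M199, 10% FCS, pH 5.4, 37 °C) treated in log phase at 1×10^6 parasites/mL for 24 h. Living cells counted by flow cytometry with propidium iodide exclusion, with microscopic observation by phase contrast or fluorescence. At least three independent experiments.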

Leishmania infantum [8] = experiment: Antileishmanial activity against Leishmania infantum MCAN/ES/89/IPZ229/1/89 promastigotes after 24 hrs […]; type: functional, organism-based; conditions: MCAN/ES/89/IPZ229/1/89, 24 h
Summary of the method: (§2)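 Log-phase L. infantum promastigotes (RPMI-1640, 10% FCS, 25 mM HEPES, pH 7.2, 26 °C) treated at 2×10^6 parasites/mL for 24 h. Screening used 25, 12.5 and 6.25 μM to give percent growth inhibition. Living cells measured by flow cytometry with propidium iodide exclusion. At least three independent experiments.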

THP-1 [9] = experiment: Cytotoxicity against human THP1 cells assessed as live cells in neubauer chamber after 24 hrs by trypan blue assay; type: cell-based; conditions: THP-1, 24 h
Leishmania infantum [10] = experiment: Antileishmanial activity against Leishmania infantum MCAN/ES/89/IPZ229/1/89 amastigotes expressing GFP infected in human THP1 cells assessed as reduction in parasite infection rate at 3 uM after 48 hrs by flow cytometry; type: functional, THP-1; design: scale not given: the % may be the effect or the level left
Leishmania infantum [11] = experiment: Antileishmanial activity against Leishmania infantum MCAN/ES/89/IPZ229/1/89 axenic amastigotes infected in human THP1 cells expressing GFP assessed as complete killing of parasite at 3 uM after 48 hrs by propidium iodide staining based flow cytometry; type: functional, THP-1
Leishmania infantum [12] = experiment: Antileishmanial activity against Leishmania infantum MCAN/ES/89/IPZ229/1/89 axenic amastigotes infected expressing GFP in human […] cells assessed as axenic parasite killing at 3 uM after 48 hrs by propidium iodide staining based flow cytometry; type: functional
THP-1 [13] = experiment: Cytotoxicity against human THP1 cells infected with Leishmania infantum MCAN/ES/89/IPZ229/1/89 at 3 uM using propidium iodide staining by fluorescence contrast microscopy; type: cell-based; conditions: thp-1, 3 µM
Summary of the method: (§3)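 Drug was added to PMA-differentiated THP-1 cells infected with eGFP amastigotes, at 1, 3 and 15 µM, alongside a DMSO control at the highest assay concentration. Propidium iodide was added to a final 5 µg/mL, and cells were examined at once by phase contrast and fluorescence microscopy; PI stains dead cells.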

THP-1 [14] = experiment: Cytotoxicity against human THP1 cells infected with Leishmania infantum MCAN/ES/89/IPZ229/1/89 at 3 uM by phase contrast microscopy; type: cell-based; conditions: thp-1, 3 µM; summary of the method: as §3
THP-1 [15] = experiment: Cytotoxicity against human THP1 cells infected with Leishmania infantum MCAN/ES/89/IPZ229/1/89 at 1 uM using propidium iodide staining by fluorescence contrast microscopy; type: cell-based; conditions: thp-1, 1 µM; summary of the method: as §3
THP-1 [16] = experiment: Cytotoxicity against human THP1 cells infected with Leishmania infantum MCAN/ES/89/IPZ229/1/89 at 1 uM by phase contrast microscopy; type: cell-based; conditions: thp-1, 1 µM; summary of the method: as §3
Jurkat [17] = experiment: Cytotoxicity against human Jurkat cells infected with Leishmania infantum MCAN/ES/89/IPZ229/1/89 at 3 uM using propidium iodide staining by fluorescence contrast microscopy; type: cell-based
Jurkat [18] = experiment: Cytotoxicity against human Jurkat cells infected with Leishmania infantum MCAN/ES/89/IPZ229/1/89 at 3 uM by phase contrast microscopy; type: cell-based
Jurkat [19] = experiment: Cytotoxicity against human Jurkat cells infected with Leishmania infantum MCAN/ES/89/IPZ229/1/89 at 1 uM using propidium iodide staining by fluorescence contrast microscopy; type: cell-based
Jurkat [20] = experiment: Cytotoxicity against human Jurkat cells infected with Leishmania infantum MCAN/ES/89/IPZ229/1/89 at 1 uM by phase contrast microscopy; type: cell-based
Leishmania infantum [21] = experiment: Antileishmanial activity against Leishmania infantum MCAN/ES/89/IPZ229/1/89 amastigotes expressing GFP infected in human THP1 cells assessed as parasite infected cells after 48 hrs by flow cytometry (reference value: 35%); type: functional, THP-1
Leishmania infantum [22] = experiment: Antileishmanial activity against Leishmania infantum MCAN/ES/89/IPZ229/1/89 promastigotes assessed as growth inhibition at 25 uM after 24 hrs; type: functional; summary of the method: as §2
Leishmania infantum [23] = experiment: Antileishmanial activity against Leishmania infantum MCAN/ES/89/IPZ229/1/89 promastigotes assessed as growth inhibition at 12.5 uM after 24 hrs; type: functional; summary of the method: as §2
Leishmania infantum [24] = experiment: Antileishmanial activity against Leishmania infantum MCAN/ES/89/IPZ229/1/89 promastigotes assessed as growth inhibition at 6.25 uM after 24 hrs; type: functional; summary of the method: as §2
THP-1 [25] = experiment: Cytotoxicity against human THP1 cells infected with Leishmania infantum MCAN/ES/89/IPZ229/1/89 at 3 uM; type: cell-based; conditions: thp-1, 3 µM

CCCCCCCCCCCCCCCCCCOCC(COP(=O)([O-])OCC[N+](C)(C)C)OC (configuration not stated) [EDELFOSINE]
pIC50 (Jurkat [1]): 4.91
Papp [2]: 3.94 ×10⁻⁶ cm/s
Fa [3]: 98.4%
Activity (Leishmania infantum [4]): 5%
selectivity ratio [5]: 6
selectivity ratio [6]: 15
pIC50 (Leishmania infantum [7]): 6.09
pIC50 (Leishmania infantum [8]): 5.44
pIC50 (THP-1 [9]): 5.30

Nc1ccc([Se][Se]c2ccc(N)cc2)cc1
Activity (Leishmania infantum [10]): 74%
pIC50 (Jurkat [1]): 4.92
Papp [2]: 2.29 ×10⁻⁶ cm/s
Fa [3]: 97.6%
Activity (Leishmania infantum [11]): 100%
Activity (Leishmania infantum [12]): 100%
Activity (THP-1 [13]): Non-toxic
Activity (THP-1 [14]): Non-toxic
Activity (THP-1 [15]): Non-toxic
Activity (THP-1 [16]): Non-toxic
Activity (Jurkat [17]): Non-toxic
Activity (Jurkat [18]): Non-toxic
Activity (Jurkat [19]): Non-toxic
Activity (Jurkat [20]): Non-toxic
Activity (Leishmania infantum [21]): 9%
selectivity ratio [5]: 24
selectivity ratio [6]: 32
pIC50 (Leishmania infantum [8]): 6.02
pIC50 (THP-1 [9]): 4.85
GI (Leishmania infantum [22]): 98%
GI (Leishmania infantum [23]): 97.6%
GI (Leishmania infantum [24]): 95.8%
Activity (THP-1 [25]): Non-toxic

Reference: ChEMBL document CHEMBL1806371, “Selenocyanates and diselenides: a new class of potent antileishmanial agents” (Eur J Med Chem, 2011)
